# Only some compounds are listed: those with a hit (about 2.3% of all), similar ones and a draw of the others.
# TRPC4 PAM – allosterically enhances the mouse TRPC4 cation channel. Q9QUQ5. HEK293 TRPC4beta/mu-opioid, DAMGO EC20, Fluo-4 Ca2+ flux; active compounds read high. B-score at 10 µM. actives 0.42% (n = 310,000);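 active = B-score of calcium response area above 5 SD of library B-scores, with initial fluorescence ratio within 5 SD of library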;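 note: B-score of integrated fluorescence ratio over time as area under calcium response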
# Target sequence (Q9QUQ5 whole entry, looked up): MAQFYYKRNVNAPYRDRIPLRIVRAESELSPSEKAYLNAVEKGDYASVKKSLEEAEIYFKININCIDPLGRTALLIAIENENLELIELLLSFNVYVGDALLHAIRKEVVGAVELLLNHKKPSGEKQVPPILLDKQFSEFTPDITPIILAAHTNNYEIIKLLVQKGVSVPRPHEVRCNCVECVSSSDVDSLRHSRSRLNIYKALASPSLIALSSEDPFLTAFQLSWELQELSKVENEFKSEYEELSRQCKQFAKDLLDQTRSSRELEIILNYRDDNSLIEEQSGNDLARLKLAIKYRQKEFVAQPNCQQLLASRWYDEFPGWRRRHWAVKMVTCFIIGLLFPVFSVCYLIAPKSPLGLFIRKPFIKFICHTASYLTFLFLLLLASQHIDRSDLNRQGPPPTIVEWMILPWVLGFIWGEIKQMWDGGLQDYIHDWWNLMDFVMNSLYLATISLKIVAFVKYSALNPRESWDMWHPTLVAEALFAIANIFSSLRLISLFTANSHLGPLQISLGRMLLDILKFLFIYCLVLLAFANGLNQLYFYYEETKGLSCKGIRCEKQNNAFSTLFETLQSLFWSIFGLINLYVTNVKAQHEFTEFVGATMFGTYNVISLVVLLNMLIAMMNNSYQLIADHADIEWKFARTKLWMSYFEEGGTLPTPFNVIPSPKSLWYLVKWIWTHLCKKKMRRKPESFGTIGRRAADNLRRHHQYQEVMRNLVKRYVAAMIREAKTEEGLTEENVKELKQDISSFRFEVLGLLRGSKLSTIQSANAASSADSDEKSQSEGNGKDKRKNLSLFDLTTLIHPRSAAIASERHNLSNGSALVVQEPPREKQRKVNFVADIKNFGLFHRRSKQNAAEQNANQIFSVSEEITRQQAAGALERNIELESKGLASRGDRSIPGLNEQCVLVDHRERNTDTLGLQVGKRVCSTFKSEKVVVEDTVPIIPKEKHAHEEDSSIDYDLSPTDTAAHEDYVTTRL
# TRPC4 inh – blocks the mouse TRPC4 cation channel | Q9QUQ5 | actives 0.39% (n = 300,000) | B-score at 10 µM | HEK293 TRPC4beta/mu-opioid, DAMGO-evoked Fluo4 calcium flux; active compounds read low;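 active = B-score over 3 SD under the library average, no early fluorescence shift, positive overall ratio signal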
#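 Assay system: TRPC4beta/mu-opioid receptor HEK293 cell line; compound dosing: single concentration per test compound; detection: Fluo4 Ca2+ flux fluorescence; evaluation: per-well B score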
# TRPC4 agonist – TRPC4 (mouse) channel activation; Q9QUQ5; AID 2237; actives 0.49% (n = 310,000); B-score at 10 µM; HEK293 TRPC4beta/mu-opioid, Fluo4 calcium fluorescence; active compounds read high;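 active = B-score above 5 SD of library B-scores, and initial fluorescence ratio not above library mean plus 5 SD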;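 note: positive B-score marks a calcium rise read as TRPC4 activation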
#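 Incubation: 45 min room-temperature Fluo4 loading, 110 s read / System: HEK293 cells stably co-expressing mouse TRPC4beta and mu-opioid receptor / Signal: Fluo4 fluorescence, kinetic / Control set: buffer (low) and maximal DAMGO (high) / Measure: integrated baseline-normalised fluorescence ratio, converted to per-well B score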
# TRPC6 inh – blocks the mouse TRPC6 cation channel | B-score at 10 µM | AID 2553 | Q61143 | actives 1.1% (n = 310,000) | HEK293-TRPC6, membrane potential dye, ACh-evoked depolarization; active compounds read low;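 active = B-score under library mean minus 3 SD, initial fluorescence not abnormally high, positive integrated signal ratio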;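 note: B-score derived from integrated fluorescence ratio over the kinetic read; more negative B-score means stronger inhibition of depolarization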
# TRPC6 activator – mouse TRPC6 channel activation; Q61143; HEK293-TRPC6 membrane potential dye fluorescence; active compounds read high; B-score at 10 µM; actives 0.13% (n = 310,000); AID 2550;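 active = B-score of the integrated fluorescence ratio above library mean plus 3 SD, and starting fluorescence ratio within library mean plus 5 SD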;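 note: higher score means more depolarization so channel activation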
# The depositor's hits bear a star; i = inactive; . = no result given.
SMILES,TRPC4 PAM,TRPC4 inh,TRPC4 agonist,TRPC6 inh,TRPC6 activator
CCN(CC)S(=O)(=O)c1cccc(C(=O)NCC(c2ccccc2)N(C)C)c1 (configuration not stated),i,i,79*,i,i
Cc1cc(Nc2ccc(Cl)cc2)nc(NCc2ccccc2)n1,i,i,i,i,i
CCCOc1ccc(NC(=O)CC2C(=O)N(CC)C(=S)N2CCCN2CCN(Cc3ccccc3)CC2)cc1 (configuration not stated),10*,i,i,i,i
c1ccc2c3c([nH]c2c1)C1(CCCCC1)NCC3,i,i,i,i,i
O=C(/C=C/c1ccc(Cl)cc1)N(Cc1ccccc1)C1CCS(=O)(=O)C1 (configuration not stated),20*,i,i,i,i
COc1cccc2[nH]c3c(N4CCN(Cc5ccc6c(c5)OCO6)CC4)ncnc3c12,i,i,i,-6.7*,i
O=c1c2ccccc2[nH]c(=S)n1CCN1CCN(Cc2ccccc2)CC1,i,-6*,i,i,i
CCOc1ccc(NC(=O)N(CCN2CCOCC2)Cc2ccc3c(c2)CCCN3CC)cc1,i,i,i,i,i
CCCCC1C2=C(CC(C)(C)CC2=O)OC2=C1C(=O)CC(C)(C)C2,14*,i,i,i,i
COc1cccc(-c2nnc(SCC(=O)Nc3ccc(S(N)(=O)=O)cc3)n2C)c1,i,i,i,i,i
CCCCN(C(=O)C1CC(=O)N(CCc2ccc(OC)c(OC)c2)C1)c1c(N)n(CCCC)c(=O)[nH]c1=O (configuration not stated),i,i,i,i,i
CN(C)C(CNC(=O)c1ccc2c(c1)S(=O)(=O)c1ccccc1C2=O)c1ccco1 (configuration not stated),i,-8*,120*,i,i
Cc1cc(OCCn2ccnc2)cc(C)c1Cl,i,i,129*,i,i
CCC(C(=O)Nc1sc(C(N)=O)c(C)c1C(=O)OC)c1ccccc1 (configuration not stated),i,i,i,i,i
OC12CCCCC1C(c1ccc3c(c1)OCO3)N(Cc1ccc(F)cc1)CC2 (configuration not stated),i,i,48*,i,i
O=C(NCc1ccccc1Cl)c1nnc(CS(=O)(=O)c2ccccc2)o1,i,i,i,i,i
CN(C)S(=O)(=O)c1cccc(NC(=O)CSc2nnnn2-c2ccccc2)c1,i,i,i,i,i
O=C(NCCCN1CCCCCC1)C1CCCN(S(=O)(=O)c2cccc3nsnc23)C1 (configuration not stated),i,i,i,i,i
O=C(COc1ccccc1)NC1CCCN(Cc2ccccc2F)C1 (configuration not stated),i,i,i,i,i
Clc1ccc2c(N3CCOCC3)ccnc2c1,i,i,i,i,i
CCOC(=O)C1CCCN(C(c2ccccn2)c2c(C)[nH]c3ccccc23)C1 (configuration not stated),i,i,148*,i,i
O=S(=O)(Nc1ccc(S(=O)(=O)Nc2cccc3ccccc23)cc1)c1ccccc1,15*,i,i,i,i
C=CCNC(=O)c1scc2c1CCCC2,i,i,i,i,i
CC(NC(=O)c1ccco1)C(c1cccs1)N1CCN(c2ccccc2)CC1 (configuration not stated),i,-6*,i,i,i
c1ccc(CNCCC(Cc2ccccc2)c2ccco2)cc1 (configuration not stated),i,i,i,i,i
SMILES,TRPC4 PAM,TRPC4 inh,TRPC4 agonist,TRPC6 inh,TRPC6 activator
COc1ccc(-c2c(NC(=O)c3ccco3)oc3c(C)cccc3c2=O)cc1,i,i,i,i,i
CN1CCCC(OC(=O)c2ccccc2Br)C1 (configuration not stated),10*,i,i,i,i
O=c1oc2ccccc2c(O)c1/C=N/c1ncccn1,i,i,i,i,i
CCCCNC(=O)c1sc(=S)n2c1[nH]c(=O)c1ccccc12,i,i,46*,i,i
Cc1cc2c(cc1C)N(Cc1ccc(Cl)cc1)C1=NCCCN12,111*,i,i,i,i
O=C(NC(c1cccnc1)C(F)(F)F)c1cc(COc2ccc3c(c2)CCCC3)on1 (configuration not stated),i,i,i,i,i
CCCCCCc1cc2cc(-c3nnc(-c4ccccc4O)o3)c(=O)oc2cc1O,25*,i,i,i,i
COc1ccc(C)cc1NC(=O)C1CCN(S(=O)(=O)c2ccc3c(c2)NC(=O)CO3)CC1,i,i,i,i,i
O=C(NC(c1ccccc1)c1cc(Cl)c2cccnc2c1O)c1cccnc1 (configuration not stated),i,i,i,-5.8*,i
CC(Nc1ccc(Cl)cc1)c1cc(Cl)ccc1O (configuration not stated),i,i,i,i,i
Cc1cccc(NS(=O)(=O)c2cc(C(=O)N3CCCCCC3)ccc2C)c1,i,i,i,i,i
O=C(COc1ccc(Br)cc1Br)NNC(=O)c1cccs1,i,i,i,i,i
NC(=O)COC(=O)c1cc(-c2cccs2)nn1-c1ccccc1,i,.,i,i,i
COC(=O)c1sc(-c2ccc(C(C)(C)C)cc2)cc1NC(=O)c1ccccc1C(=O)O,12*,i,i,i,i
COc1ccc(-c2nn(-c3ccccc3C)cc2CNCc2cccnc2)cc1F,i,i,178*,i,i
CCN1C(=O)[C@@H]2[C@@H](c3ccc(-c4ccc(F)cc4)cc3)N3CCCC[C@@]3(C(=O)OC)[C@@H]2C1=O,i,i,i,i,i
CC1=C(C(=O)Nc2ccccc2C(=O)N2CCC(C)CC2)SCCO1,i,i,i,i,i
Cc1cccc(-c2n[nH]c(=S)n2Cc2ccccc2)c1,i,i,i,i,i
CN1CCC(=O)N([C@H](CSc2ccc(Br)cc2)Cc2ccccc2)CC1,i,i,79*,i,i
COc1cccc(C(=O)C2=NN(C(C)=O)CC2c2ccco2)c1 (configuration not stated),i,i,i,i,i
COC(=O)c1cc(C(=O)c2ccc(C(C)(C)C)cc2)c[nH]1,10*,i,i,i,i
CN1CCN(NC(=O)c2cccc(C(F)(F)F)c2)CC1,i,i,53*,i,i
Cc1ccccc1NC(=O)CCCN1C(=O)C2CC=CCC2C1=O (configuration not stated),i,i,i,i,i
Cc1ccc(-c2n[nH]c(=O)c3ccccc23)cc1S(=O)(=O)Nc1ccccc1,12*,i,i,i,i

# Screens deposited in PubChem by Johns Hopkins Ion Channel Center.
